Legend:
Nucleic Acid [1] = experiment: Ratio of drug uptake in striatum to cerebellum of Sprague-Dawley rat at 30 uCi, iv measured after 30 mins by gamma counting; format: ADME, organism-based; settings: in vivo, 0.5 h
Procedure, shortened: (§1)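 Male Sprague-Dawley rats (n = 3) received 30 μCi of the 18F tracer iv and were dissected at 30 min. Brain regions gamma counted as %dose/g against injected-dose aliquots. Regional uptake expressed as a ratio to cerebellum uptake.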

Brain = experiment: Biodistribution in Sprague-Dawley rat brain at 30 uCi, iv measured after 30 mins by gamma counting; format: ADME, organism-based; settings: in vivo, 0.5 h
Procedure, shortened: (§2)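 Normal male Sprague-Dawley rats (n = 3) received 30 μCi of the 18F tracer iv per rat and were sacrificed at 30 min. Organs removed, weighed and gamma counted. Striatum, hippocampus, cerebellum, cortex and hypothalamus dissected and counted separately. %dose/g calculated against diluted aliquots of the injected dose; mean ± S.D. of 3 rats.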

Hypothalamus = experiment: Biodistribution in Sprague-Dawley rat hypothalamus at 30 uCi, iv measured after 30 mins by gamma counting; format: ADME, organism-based; settings: in vivo, 0.5 h; procedure, shortened: as §2
Striatum = experiment: Biodistribution in Sprague-Dawley rat striatum at 30 uCi, iv measured after 30 mins by gamma counting; format: ADME, organism-based; settings: in vivo, 0.5 h; procedure, shortened: as §2
[2] = 1-Octanol-sodium phosphate buffer partition coefficient, log P of the compound at pH 7.4 after 4 mins; format: physicochemical
Procedure, shortened: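 Radiolabelled compound added to 3 g 1-octanol and 3 g NaH2PO4 buffer, pH 7.4. Mixture vortexed 1 min and centrifuged 3 min. Octanol layer removed and partition repeated two more times. log P taken from the ratio of counts/mL in octanol vs buffer after the third partition.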

Heart = experiment: Biodistribution in Sprague-Dawley rat heart at 30 uCi, iv measured after 30 mins by gamma counting; format: ADME, organism-based; settings: in vivo, 0.5 h; procedure, shortened: as §2
Liver = experiment: Biodistribution in Sprague-Dawley rat liver at 30 uCi, iv measured after 30 mins by gamma counting; format: ADME, organism-based; settings: in vivo, 0.5 h; procedure, shortened: as §2
Blood = experiment: Biodistribution in Sprague-Dawley rat blood at 30 uCi, iv measured after 30 mins by gamma counting; format: ADME, organism-based; settings: in vivo, 0.5 h; procedure, shortened: as §2
Bone = experiment: Biodistribution in Sprague-Dawley rat bone at 30 uCi, iv measured after 30 mins by gamma counting; format: ADME, organism-based, Bone element; settings: in vivo, 0.5 h; procedure, shortened: as §2
[3] = biological target: T1, Sodium-dependent dopamine transporter (Homo sapiens, UniProt Q01959); experiment: Displacement of [125I]IPT from DAT overexpressed in LLC-PK1 cell membrane by competitive binding assay
Hippocampus = experiment: Biodistribution in Sprague-Dawley rat hippocampus at 30 uCi, iv measured after 30 mins by gamma counting; format: ADME, organism-based; settings: in vivo, 0.5 h; procedure, shortened: as §2
Cortex = experiment: Biodistribution in Sprague-Dawley rat cortex at 30 uCi, iv measured after 30 mins by gamma counting; format: ADME, organism-based; settings: in vivo, 0.5 h; procedure, shortened: as §2
Muscle tissue = experiment: Biodistribution in Sprague-Dawley rat muscle at 30 uCi, iv measured after 30 mins by gamma counting; format: ADME, organism-based; settings: in vivo, 0.5 h; procedure, shortened: as §2
Cerebellum = experiment: Biodistribution in Sprague-Dawley rat cerebellum at 30 uCi, iv measured after 30 mins by gamma counting; format: ADME, organism-based; settings: in vivo, 0.5 h; procedure, shortened: as §2
Kidney = experiment: Biodistribution in Sprague-Dawley rat kidney at 30 uCi, iv measured after 30 mins by gamma counting; format: ADME, organism-based; settings: in vivo, 0.5 h; procedure, shortened: as §2
Nucleic Acid [4] = experiment: Ratio of drug uptake in hippocampus to cerebellum of Sprague-Dawley rat at 30 uCi, iv measured after 30 mins by gamma counting; format: ADME, organism-based; settings: in vivo, 0.5 h; procedure, shortened: as §1
Lung = experiment: Biodistribution in Sprague-Dawley rat lung at 30 uCi, iv measured after 30 mins by gamma counting; format: ADME, organism-based; settings: in vivo, 0.5 h; procedure, shortened: as §2
[5] = biological target: T1, Sodium-dependent dopamine transporter; experiment: Binding affinity to DAT

T1 sequence (Q01959 whole entry): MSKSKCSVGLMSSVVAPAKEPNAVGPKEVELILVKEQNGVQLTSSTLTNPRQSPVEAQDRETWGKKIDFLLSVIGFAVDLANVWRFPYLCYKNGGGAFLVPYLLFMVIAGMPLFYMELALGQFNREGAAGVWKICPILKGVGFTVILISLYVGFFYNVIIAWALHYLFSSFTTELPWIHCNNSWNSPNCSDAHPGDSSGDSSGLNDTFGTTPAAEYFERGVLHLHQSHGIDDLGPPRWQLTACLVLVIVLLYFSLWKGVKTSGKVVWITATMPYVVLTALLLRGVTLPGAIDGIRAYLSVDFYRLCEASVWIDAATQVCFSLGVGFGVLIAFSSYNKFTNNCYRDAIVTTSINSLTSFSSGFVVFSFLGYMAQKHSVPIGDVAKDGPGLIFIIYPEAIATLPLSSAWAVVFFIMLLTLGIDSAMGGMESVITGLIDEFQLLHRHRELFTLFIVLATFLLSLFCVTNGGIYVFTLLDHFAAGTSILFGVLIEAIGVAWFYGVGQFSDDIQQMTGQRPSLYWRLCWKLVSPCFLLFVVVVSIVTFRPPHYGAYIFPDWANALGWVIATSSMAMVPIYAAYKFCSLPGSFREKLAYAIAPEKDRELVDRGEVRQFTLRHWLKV

In the case of `CN(CC[18F])C[C@H]1[C@@H](c2ccc(Cl)cc2)C[C@@H]2CC[C@H]1N2C`, the Ratio (Nucleic Acid [1]) is reported as 1.63, the Drug uptake (Brain) is reported as 0.72 % ID/g and the Drug uptake (Hypothalamus) is reported as 0.82 % ID/g. It also gave a Drug uptake (Striatum) of 1.07 % ID/g, a logD at 4 min [2] of 1.52 and a Drug uptake (Heart) of 0.8 % ID/g. For the same compound, the Drug uptake (Liver) was 3.01 % ID/g, the Drug uptake (Blood) was 0.1 % ID/g and the Drug uptake (Bone) was 0.43 % ID/g. For the same compound, the Ki [3] was 3.79 nM, the Drug uptake (Hippocampus) was 0.79 % ID/g and the Drug uptake (Cortex) was 0.91 % ID/g. It also gave a Drug uptake (Muscle tissue) of 0.27 % ID/g, a Drug uptake (Cerebellum) of 0.65 % ID/g and a Drug uptake (Kidney) of 3.65 % ID/g. The Ratio (Nucleic Acid [4]) was 1.21 and the Drug uptake (Lung) was 5.93 % ID/g.
For `CN(CCC[18F])C[C@H]1[C@@H](c2ccc(Cl)cc2)C[C@@H]2CC[C@H]1N2C`, the Ratio (Nucleic Acid [1]) was 0.94, the Drug uptake (Brain) was 0.52 % ID/g and the Drug uptake (Hypothalamus) was 0.63 % ID/g. The Drug uptake (Striatum) was 0.63 % ID/g, the logD at 4 min [2] was 1.72 and the Drug uptake (Heart) was 1.56 % ID/g. It also gave a Drug uptake (Liver) of 2.08 % ID/g, a Drug uptake (Blood) of 0.1 % ID/g and a Drug uptake (Bone) of 0.5 % ID/g. The Ki [3] was 2.64 nM, the Drug uptake (Hippocampus) was 0.54 % ID/g and the Drug uptake (Cortex) was 0.68 % ID/g. It also gave a Drug uptake (Muscle tissue) of 0.22 % ID/g, a Drug uptake (Cerebellum) of 0.66 % ID/g and a Drug uptake (Kidney) of 4.63 % ID/g. The Ratio (Nucleic Acid [4]) was 0.8 and the Drug uptake (Lung) was 11.5 % ID/g.
In the case of `CN(CCOCC[18F])C[C@H]1[C@@H](c2ccc(Cl)cc2)C[C@@H]2CC[C@H]1N2C`, the Ki [3] is reported as 4.63 nM.
With `CN(C)C(=O)[C@H]1[C@@H](c2ccc(Cl)cc2)C[C@@H]2CC[C@H]1N2CC[18F]` the logD at 4 min [2] was -0.11 and the Ki [3] was 699 nM.
`CN(C)C(=O)[C@H]1[C@@H](c2ccc(Cl)cc2)C[C@@H]2CC[C@H]1N2CCC[18F]` showed a logD at 4 min [2] of -0.07 and a Ki [3] of 135 nM.
With `CN(C)C[C@H]1[C@@H](c2ccc(Cl)cc2)C[C@@H]2CC[C@H]1N2CC[18F]` the logD at 4 min [2] was 1.88 and the Ki [3] was 18.3 nM.
`CN(C)C[C@H]1[C@@H](c2ccc(Cl)cc2)C[C@@H]2CC[C@H]1N2CCC[18F]` showed a Ratio (Nucleic Acid [1]) of 1.1, a Drug uptake (Brain) of 0.39 % ID/g and a Drug uptake (Hypothalamus) of 0.43 % ID/g. The Drug uptake (Striatum) was 0.49 % ID/g, the logD at 4 min [2] was 1.98 and the Drug uptake (Heart) was 0.57 % ID/g. It also gave a Drug uptake (Liver) of 0.86 % ID/g, a Drug uptake (Blood) of 0.14 % ID/g and a Drug uptake (Bone) of 1.04 % ID/g. The Ki [3] was 26.9 nM, the Drug uptake (Hippocampus) was 0.44 % ID/g and the Drug uptake (Cortex) was 0.52 % ID/g. It also gave a Drug uptake (Muscle tissue) of 0.3 % ID/g, a Drug uptake (Cerebellum) of 0.44 % ID/g and a Drug uptake (Kidney) of 2.08 % ID/g. For the same compound, the Ratio (Nucleic Acid [4]) was 0.99 and the Drug uptake (Lung) was 5.58 % ID/g.
For `COC(=O)[C@H]1[C@@H](c2ccc(Cl)cc2)C[C@@H]2CC[C@H]1N2C/C=C/[125I]`, the Kd [5] was 1.2 nM.
In the case of `Cc1ccc([C@H]2C[C@@H]3CC[C@H]([C@H]2C(=O)OCC[18F])N3C/C=C/I)cc1`, the Ki [5] is reported as 12 nM.
